Data on three compounds can be found in ChEMBL document CHEMBL1125812, “Synthesis of two cyclopentenyl-3-deazapyrimidine carbocyclic nucleosides related to cytidine and uridine” (1991).

Each structure is given as a SMILES string.

A word on the inhibition: it is the drop in the measured response relative to a control, in per cent. Lower therefore signals a weak effect.

Holding throughout (assay type): functional
What all share (conditions): Mus musculus

Test [1] has as its system L1210. Kind of test: Compound was evaluated for the ability to inhibit L1210 tumor cell growth a concentration of 10 uM. In a few lines:
(§1)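 L1210 cells seeded at 0.15 × 10^5 cells/mL in Fisher's medium with 10% heat-inactivated horse serum. Drug exposure was continuous for 48 h, and cell number was counted with a Coulter counter. Percent inhibition was calculated relative to untreated control cultures, which reached 4.5 × 10^5 cells/mL.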

Test [2] concerns L1210. The experiment in a line: Compound was evaluated for the ability to inhibit L1210 tumor cell growth a concentration of 1 uM. The method, boiled down: as §1
Test [3] has as its system L1210. The experiment in a line: Compound was evaluated for the ability to inhibit L1210 tumor cell growth a concentration of 100 uM. In a few lines:
as §1

The test system of test [4] is L1210. Kind of test: Compound was evaluated for the ability to inhibit L1210 tumor cell growth a concentration of 1000 uM. In a few lines:
as §1

In test [1], `Nc1ccn([C@@H]2C=C(CO)[C@@H](O)[C@H]2O)c(=O)n1` registered an inhibition at 10 µM of 93%. Further, 1 µM produced 93% inhibition in test [2]. Also, the inhibition at 100 µM in test [3] turned out to be 93%.

In test [1], `Nc1ccn([C@@H]2C=C(CO)[C@@H](O)[C@H]2O)c(=O)c1` registered an inhibition at 10 µM of 0%. In test [4], this compound came in with an inhibition at 1000 µM of 15%. In test [2], the inhibition at 1 µM was 0%. In test [3], this compound had an inhibition at 100 µM of 0%.

With `O=c1cc(O)ccn1[C@@H]1C=C(CO)[C@@H](O)[C@H]1O`, in test [1], the inhibition at 10 µM was 45%. For the same compound, 1000 µM produced 75% inhibition in test [4]. Further, at 1 µM the inhibition in test [2] was 8%. In addition, testing at 100 µM in test [3] gave an inhibition of 66%.
